Sampled rows, rich in hits. Any-hit rate of the full collection: about 2.2%.
miR-122 sensor: miR-122 inhibition in Huh7 cells; Huh7 miR-122 Renilla luciferase sensor, 48 h; neutral wells = 0, positive control = 100; 340,000 tested, 0.3% active; activation (reporter increase), % at 12.5 µM;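 active means mean replicate activation score at least 90 and every replicate individually at or above 90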;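 further: higher luciferase means less miR-122 activity so hits act as miR-122 inhibitors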
NR2E3 ag-1: human photoreceptor-specific nuclear receptor agonism | 360,000 tested, 0.35% active | CHO-S Gal4-NCOR/VP16-NR2E3 two-hybrid, luciferase | AID 602229 | Q9Y5X4 | inhibition of corepressor binding, % at 3.98 µM;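 active means inhibition above the mean of all tested compounds plus 3 SD, cut at about 70% in these data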;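 further: 0% = DMSO with NR2E3 transfected cells and 100% = cells lacking NR2E3 construct; higher means lower luciferase signal from less NR2E3 corepressor binding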
Target sequence (Q9Y5X4 whole entry, looked up, the tested form may be a part): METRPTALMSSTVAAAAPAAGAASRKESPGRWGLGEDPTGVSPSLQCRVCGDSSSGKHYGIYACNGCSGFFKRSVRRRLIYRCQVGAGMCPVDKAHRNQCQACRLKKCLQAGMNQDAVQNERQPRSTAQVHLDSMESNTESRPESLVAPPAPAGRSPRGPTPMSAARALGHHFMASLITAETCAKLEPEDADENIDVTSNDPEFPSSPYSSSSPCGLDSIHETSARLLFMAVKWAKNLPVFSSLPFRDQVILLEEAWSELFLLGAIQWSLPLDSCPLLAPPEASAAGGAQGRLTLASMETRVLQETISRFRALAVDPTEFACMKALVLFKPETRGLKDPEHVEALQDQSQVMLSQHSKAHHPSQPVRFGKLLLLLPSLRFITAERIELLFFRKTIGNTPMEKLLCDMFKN
FGF22 binding-1: binders of recombinant human FGF22 by thermal shift; Q9HCT0; SYPRO orange fluorescence; percent of sucrose octasulfate shift, DMSO zero; activity (Tm shift, normalised), % at 9.99 µM; 340,000 tested, 1.5% active; AID 651658;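 active means mean Tm shift, scaled 0 neutral to 100 positive control, at about 1.3% or above, every replicate too, limit read from the data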
Target sequence (Q9HCT0 whole entry, looked up): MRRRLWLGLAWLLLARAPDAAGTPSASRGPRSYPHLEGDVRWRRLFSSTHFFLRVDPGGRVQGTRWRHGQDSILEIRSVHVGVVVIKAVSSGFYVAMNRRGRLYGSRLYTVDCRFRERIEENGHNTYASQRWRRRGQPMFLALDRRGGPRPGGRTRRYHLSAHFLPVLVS
Jurkat NFkB inh: lowers PMA/ionomycin-induced NF-kB signal in Jurkat cells; 330,000 tested, 0.53% active; inhibition, % at 4 µM; PMA/ionomycin-induced NF-kB luciferase reporter, luminescence; in the data active means inhibition above about 50%
697 NFkB inh: lowers PMA/ionomycin-induced NF-kB signal in 697 B cells; 330,000 tested, 0.33% active; AID 435022; inhibition, % at 4 µM; 697 B-cell NF-kB luciferase reporter, 16 h; in the data active means inhibition above about 35%
NR2E3 ag-2: activates human photoreceptor nuclear receptor NR2E3 | inhibition of corepressor binding, % at 4.78 µM | GST-NR2E3/biotin-RetCOR TR-FRET, 1536-well | 320,000 tested, 0.12% active | Q9Y5X4;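 active means percent inhibition above the cutoff of mean plus 3 SD of all tested compounds, set per screening campaign, cut at about 20% in these data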;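 further: 0% = DMSO wells and 100% = biotin wells as full block of FRET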
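Material – GST-tagged NR2E3 plus biotinylated RetCOR corepressor · Quantity – NR2E3 fusion 1.35 nM · Times – 5 h incubation at 4 °C · Medium – pH 7.5 Tris-based buffer · Technique – TR-FRET, Eu(K)-anti-GST donor, streptavidin-D2 acceptor, ex 340, em 617/671 nm · Benchmarks – high control biotin, low control 0.6% DMSO · Format – 1536-well plates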
miR-27b qPCR: selectivity of miR-122 inhibitors: effect on miR-27b in Huh7. Huh7 miR-27b levels, qRT-PCR, 48 h. shares compounds with miR-122 sensor. relative miR-27b level (unnormalised ratio), ratio at 35 µM. 35 tested, under 10 active;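 active means compounds lowering miR-27b whose fitted half-maximal dose is at most twice their top tested dose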
FGF22 binding-2: binders of human FGF22 by thermal shift; recombinant FGF22 thermal shift, SYPRO orange fluorescence; thermal shift activity, °C (ΔTm) at 38 µM; AID 720646; 1,000 tested, 2% active; shares compounds with FGF22 binding-1;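 active means fitted rise in melting shift crosses a set limit at or below the top valid dose tested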
FGF22 TSA: binders of human FGF22 by thermal shift | shares compounds with FGF22 binding-1 | 50 tested, under 10 active | Thermal shift assay, SYPRO orange, melting temperature shift | Tm shift (activity), % at 38 µM;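 active means compounds whose fitted dose curve of melting temperature shift rises past a set threshold within the tested doses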
TSA no protein: compound-only SYPRO artifact for FGF22 binders; shares compounds with FGF22 binding-1; compound-only SYPRO orange thermal shift counter-screen, no protein; AC50, µM (highest dose often 38 µM); 1,000 tested, 2% active;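 active means rising signal whose fitted curve reaches the 0.54 level within the top valid dose, showing a melting point, actives reach about 13 µM in these data; inactive means the rest, including activity in the opposite direction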; further: value is where the raw curve crosses a fixed level and not half-maximal
Starred values were filed as active, the others as inactive; i = inactive; ? = inconclusive; / = no result given; [ ] = another dose, or the depositor's remark.

SMILES	miR-122 sensor	NR2E3 ag-1	FGF22 binding-1	Jurkat NFkB inh	697 NFkB inh	NR2E3 ag-2	FGF22 binding-2	TSA no protein	others
NC(=NCCc1c[nH]c2ccccc12)NS(=O)(=O)c1ccc(F)cc1	/	18	2.7*	13	-38	-2	0.088	i
O=C(CSc1nc2ccccc2n1Cc1ccc(Cl)cc1)N/N=C/c1ccccc1C(=O)O	/	21	0	6	14	1	/	/
O=C(NS(=O)(=O)c1ccccc1[N+](=O)[O-])c1ccccc1	/	4	0	7	13	0	/	/
COc1ccc(CN(C)C[C@H]2Oc3ccc(NC(=O)Cc4ccccc4)cc3C(=O)N([C@@H](C)CO)C[C@H]2C)cc1	2[16.7 µM]	/	8.9*	/	/	/	0.064	i
Cc1[nH]c(=O)[nH]c(=O)c1S(=O)(=O)Nc1cccc([N+](=O)[O-])c1C	/	-1	4.6*	-1	9	/	-0.021	i
O=C(N/N=C/c1ccc(O)cc1)c1cccc(N/N=C/c2ccc(O)cc2)c1	7	-129	1.7*	-33	-22	-2	0.26	i
O=C(Nc1cccc(S(=O)(=O)N2CCOCC2)c1)c1ccc(Cl)nc1	16	10	0	14	-22	/	/	/
O=C(CNc1ccccc1F)Nc1cc(S(=O)(=O)N2CCCCC2)ccc1Cl	1	-19	0	-9	13	3	/	/
CCC(=O)N(NC1=NS(=O)(=O)c2ccccc21)S(=O)(=O)c1ccc(C)cc1	/	-6	1.7*	4	-1	-1	-0.002	i
COc1cc(C)c(C(C)C)cc1S(=O)(=O)n1cnc(C)c1	152*	-39	0	50	-72	8	/	/	miR-27b qPCR=0.91
O=C(Nc1ccc(Cl)cc1)N[C@@H]1CC[C@@H](CCNS(=O)(=O)c2ccccc2F)O[C@H]1CO	/	/	1.6*	/	/	/	0.11[42 µM]	i	FGF22 TSA=0
CCC(=NCCc1c(C)[nH]c2ccccc12)C1=C(O)CC(c2ccccc2)CC1=O (centres undefined)	46	-78	0	49	-18	-9	/	/
Cc1noc(C)c1NC(=O)N[C@@H]1C=C[C@H](CC(=O)Nc2ccc(-c3ccccc3)cc2)O[C@@H]1CO	/	/	1.9*	/	/	/	0.018[42 µM]	i
CC(C)NC(=O)N(C)C[C@H]1OCCCC[C@H](C)Oc2ccc(N(C)C)cc2C(=O)N([C@H](C)CO)C[C@H]1C	-11[16.7 µM]	/	209*	/	/	/	0.17[42 µM]	i
COc1ccccc1OCC(=O)/C=C1/N(C)c2ccccc2C1(C)C	/	18	42	17	-1	-2	/	/
C[C@H](CO)N1C[C@H](C)[C@H](CN(C)Cc2ccccn2)Oc2cc(-c3ccccc3)ccc2S1(=O)=O	-1[16.7 µM]	/	0	/	/	/	/	/
COc1ccc(S(=O)(=O)N(C)C[C@@H]2Oc3ccc(NC(=O)CCCN(C)C)cc3CC(=O)N([C@H](C)CO)C[C@@H]2C)cc1	/	/	0	/	/	/	/	/
CN(C(=O)c1ccc(NC(=O)Cc2ccc(NC(=O)C3CCN(C(=O)C4CCC4)CC3)cc2)cc1)C1CC1	3	3	0	-10	17	13	/	/
Cn1ncc2c(Nc3ccc(O)cc3)nc(Cl)nc21	/	-59	26*	-5	-1	1	-0.002	i
COc1ccc(NS(=O)(=O)c2ccc(Cl)c(N)c2)cc1Br	?	12	1.3*	-1	10	2	-0.06	i
CC(C)(C)[C@@H]1C=C(C(=O)O)O[C@H](OCCCCO)C1	3	-17	0	-1	5	2	/	/
COC(=O)c1ccccc1-c1ccc(/C=N/NC(=O)c2cc3ccccc3o2)o1	4	1	/	-7	9	-1	/	/
O=C1Nc2cc(Cl)c(Cl)cc2N(O)N1c1ccc(Cl)cc1	4	-5	28*	13	18	-1	0.099	i
CCOc1ccccc1N1CCN(C(=O)c2cccc(-c3ccc(O)cc3)c2)CC1	156*	18	/	-1	-13	3	/	/	miR-27b qPCR=0.84
COc1ccc(S(=O)(=O)N[C@H]2CC[C@H](CC(=O)N3CCc4ccccc4C3)O[C@@H]2CO)cc1	/	/	17*	/	/	/	-0.011	i
SMILES	miR-122 sensor	NR2E3 ag-1	FGF22 binding-1	Jurkat NFkB inh	697 NFkB inh	NR2E3 ag-2	FGF22 binding-2	TSA no protein	others
C[C@H](O)C#Cc1ccc2c(c1)O[C@H](CN(C)C(=O)Cc1ccccn1)[C@@H](C)CN([C@H](C)CO)S2(=O)=O	-1[16.7 µM]	/	1.4*	/	/	/	-0.082	i
O=C(CN1CCCC1)Nc1ccc2c(c1)CCC2	/	-32	42	-12	9	0	/	/
CC(C)NC(=O)Nc1ccc2c(c1)C(=O)N([C@@H](C)CO)C[C@H](C)[C@@H](CN(C)C(=O)NC(C)C)OCCCC[C@H](C)O2	-4[16.7 µM]	/	0	/	/	/	/	/
O=C(N/N=C/c1ccncc1)c1cccc(N/N=C/c2ccncc2)c1	/	0	1.5*	5	-1	1	0.004	i
Brc1ccccc1/C=N/Nc1ccccn1	/	-68	2.2*	-61	-52	0	0.2	i
C[C@@H]1CCCCO[C@H](CN(C)Cc2ccncc2)[C@@H](C)CN([C@@H](C)CO)C(=O)c2cc(NC(=O)Nc3ccc(F)cc3)ccc2O1	0[16.7 µM]	/	1	/	/	/	/	/
O=C(N/N=C/c1ccccc1)c1cc(-c2ccc3c(c2)OCO3)n[nH]1	0	-85	0	21	7	3	/	/
C[C@@H]1CN([C@H](C)CO)S(=O)(=O)c2ccc(C#CCN(C)C)cc2O[C@H]1CN(C)C	-3[16.7 µM]	/	0	/	/	/	/	/
C[C@H]1CN([C@@H](C)CO)C(=O)c2cc(NC(=O)CCC(F)(F)F)ccc2O[C@H]1CN(C)CC1CC1	1[16.7 µM]	/	1.8*	/	/	/	0.097[10 µM]	i
C[C@@H]1CN([C@@H](C)CO)S(=O)(=O)c2ccc(C3=CCCCC3)cc2O[C@H]1CN(C)C(=O)CN(C)C	-5[16.7 µM]	/	1.3*	/	/	/	0.82	i
CC(=O)N1[C@H](CNC(=O)CN(C)C)[C@@H](c2ccc(C3=CCCC3)cc2)[C@@H]1CO	-7[16.7 µM]	/	/	/	/	/	/	/
C[C@@H]1CN([C@H](C)CO)C(=O)Cc2cc(NC(=O)C3CC3)ccc2O[C@H]1CN(C)S(=O)(=O)c1cn(C)cn1	3[16.7 µM]	/	1.3*	/	/	/	0.11	i
